Test system: HEK-293T
Assay: Multiplex assay against HEK293T;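 for Population Tubulin-Different-Phenotype (%): share of the cells with healthy nuclei that show this phenotype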
Format: toxicity, cell-based
Settings: human
Summary of the method: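 Imaging took place on a CQ1 microscope at 37°C and 5% CO2 once compound had been added to live cells stained at seeding with Hoechst33342, BioTracker Green Microtubule Cytoskeleton Dye, MitoTracker Red and Annexin V Alexa Fluor 680. CellPathfinder machine-learning gating classed cells as Hoechst high-intensity objects or normal cells, classed normal cells as having healthy, pyknosed or fragmented nuclei, and classed pyknosed cells as mitotic or apoptotic. Tubulin, mitochondrial-mass and membrane-permeability phenotypes are per cents of the healthy-nucleus cells.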

[1] = 12 h, 1 µM, compound concentration 1 uM, replicate 1
[2] = 12 h, 1 µM, compound concentration 1 uM, replicate 2
[3] = 12 h, 10 µM, compound concentration 10 uM, replicate 1
[4] = 12 h, 10 µM, compound concentration 10 uM, replicate 2
[5] = 24 h, 1 µM, compound concentration 1 uM, replicate 1
[6] = 24 h, 1 µM, compound concentration 1 uM, replicate 2
[7] = 24 h, 10 µM, compound concentration 10 uM, replicate 1
[8] = 24 h, 10 µM, compound concentration 10 uM, replicate 2
[9] = 48 h, 1 µM, compound concentration 1 uM, replicate 1
[10] = 48 h, 1 µM, compound concentration 1 uM, replicate 2
[11] = 48 h, 10 µM, compound concentration 10 uM, replicate 1
[12] = 48 h, 10 µM, compound concentration 10 uM, replicate 2

Cc1cc(C)c(S(=O)(=O)N(Cc2ccc(-c3cccc(S(C)(=O)=O)c3)cc2)Cc2ccc(C(F)(F)F)o2)c(C)c1
Population Apoptotic (%) [1]: 47% | Population Fragmented Nuclei (%) [1]: 13% | Population Healthy Nuclei (%) [1]: 36% | Population Hoechst High Intensity Objects (%) [1]: 10% | Population Membrane Permeable-Phenotype (%) [1]: 3% | Population Mitochondria Different-Phenotype (%) [1]: 81% | Population Mitotic Cells (%) [1]: 52% | Population Normal (%) [1]: 89% | Population Pyknosed Nuclei (%) [1]: 49% | Population Tubulin-Different-Phenotype (%) [1]: 59% | Total Cell Count [1]: 263 | Population Apoptotic (%) [2]: 13% | Population Fragmented Nuclei (%) [2]: 6% | Population Healthy Nuclei (%) [2]: 49% | Population Hoechst High Intensity Objects (%) [2]: 4% | Population Membrane Permeable-Phenotype (%) [2]: 9% | Population Mitochondria Different-Phenotype (%) [2]: 13% | Population Mitotic Cells (%) [2]: 86% | Population Normal (%) [2]: 95% | Population Pyknosed Nuclei (%) [2]: 43% | Population Tubulin-Different-Phenotype (%) [2]: 9% | Total Cell Count [2]: 213 | Population Apoptotic (%) [3]: 52% | Population Fragmented Nuclei (%) [3]: 12% | Population Healthy Nuclei (%) [3]: 35% | Population Hoechst High Intensity Objects (%) [3]: 14% | Population Membrane Permeable-Phenotype (%) [3]: 10% | Population Mitochondria Different-Phenotype (%) [3]: 89% | Population Mitotic Cells (%) [3]: 47% | Population Normal (%) [3]: 85% | Population Pyknosed Nuclei (%) [3]: 51% | Population Tubulin-Different-Phenotype (%) [3]: 90% | Total Cell Count [3]: 216 | Population Apoptotic (%) [4]: 6% | Population Fragmented Nuclei (%) [4]: 9% | Population Healthy Nuclei (%) [4]: 48% | Population Hoechst High Intensity Objects (%) [4]: 2% | Population Membrane Permeable-Phenotype (%) [4]: 5% | Population Mitochondria Different-Phenotype (%) [4]: 20% | Population Mitotic Cells (%) [4]: 93% | Population Normal (%) [4]: 97% | Population Pyknosed Nuclei (%) [4]: 41% | Population Tubulin-Different-Phenotype (%) [4]: 16% | Total Cell Count [4]: 145 | Population Apoptotic (%) [5]: 43% | Population Fragmented Nuclei (%) [5]: 13% | Population Healthy Nuclei (%) [5]: 44% | Population Hoechst High Intensity Objects (%) [5]: 9% | Population Membrane Permeable-Phenotype (%) [5]: 2% | Population Mitochondria Different-Phenotype (%) [5]: 66% | Population Mitotic Cells (%) [5]: 56% | Population Normal (%) [5]: 90% | Population Pyknosed Nuclei (%) [5]: 42% | Population Tubulin-Different-Phenotype (%) [5]: 49% | Total Cell Count [5]: 304 | Population Apoptotic (%) [6]: 9% | Population Fragmented Nuclei (%) [6]: 6% | Population Healthy Nuclei (%) [6]: 64% | Population Hoechst High Intensity Objects (%) [6]: 2% | Population Membrane Permeable-Phenotype (%) [6]: 10% | Population Mitochondria Different-Phenotype (%) [6]: 10% | Population Mitotic Cells (%) [6]: 90% | Population Normal (%) [6]: 97% | Population Pyknosed Nuclei (%) [6]: 29% | Population Tubulin-Different-Phenotype (%) [6]: 29% | Total Cell Count [6]: 261 | Population Apoptotic (%) [7]: 52% | Population Fragmented Nuclei (%) [7]: 13% | Population Healthy Nuclei (%) [7]: 38% | Population Hoechst High Intensity Objects (%) [7]: 15% | Population Membrane Permeable-Phenotype (%) [7]: 9% | Population Mitochondria Different-Phenotype (%) [7]: 74% | Population Mitotic Cells (%) [7]: 47% | Population Normal (%) [7]: 84% | Population Pyknosed Nuclei (%) [7]: 48% | Population Tubulin-Different-Phenotype (%) [7]: 89% | Total Cell Count [7]: 225 | Population Apoptotic (%) [8]: 11% | Population Fragmented Nuclei (%) [8]: 7% | Population Healthy Nuclei (%) [8]: 72% | Population Hoechst High Intensity Objects (%) [8]: 3% | Population Membrane Permeable-Phenotype (%) [8]: 6% | Population Mitochondria Different-Phenotype (%) [8]: 10% | Population Mitotic Cells (%) [8]: 88% | Population Normal (%) [8]: 96% | Population Pyknosed Nuclei (%) [8]: 19% | Population Tubulin-Different-Phenotype (%) [8]: 24% | Total Cell Count [8]: 187 | Population Apoptotic (%) [9]: 46% | Population Fragmented Nuclei (%) [9]: 13% | Population Healthy Nuclei (%) [9]: 61% | Population Hoechst High Intensity Objects (%) [9]: 8% | Population Membrane Permeable-Phenotype (%) [9]: 4% | Population Mitochondria Different-Phenotype (%) [9]: 38% | Population Mitotic Cells (%) [9]: 53% | Population Normal (%) [9]: 91% | Population Pyknosed Nuclei (%) [9]: 25% | Population Tubulin-Different-Phenotype (%) [9]: 39% | Total Cell Count [9]: 387 | Population Apoptotic (%) [10]: 9% | Population Fragmented Nuclei (%) [10]: 6% | Population Healthy Nuclei (%) [10]: 81% | Population Hoechst High Intensity Objects (%) [10]: 2% | Population Membrane Permeable-Phenotype (%) [10]: 7% | Population Mitochondria Different-Phenotype (%) [10]: 5% | Population Mitotic Cells (%) [10]: 90% | Population Normal (%) [10]: 97% | Population Pyknosed Nuclei (%) [10]: 11% | Population Tubulin-Different-Phenotype (%) [10]: 20% | Total Cell Count [10]: 474 | Population Apoptotic (%) [11]: 45% | Population Fragmented Nuclei (%) [11]: 13% | Population Healthy Nuclei (%) [11]: 60% | Population Hoechst High Intensity Objects (%) [11]: 6% | Population Membrane Permeable-Phenotype (%) [11]: 7% | Population Mitochondria Different-Phenotype (%) [11]: 57% | Population Mitotic Cells (%) [11]: 54% | Population Normal (%) [11]: 93% | Population Pyknosed Nuclei (%) [11]: 25% | Population Tubulin-Different-Phenotype (%) [11]: 80% | Total Cell Count [11]: 302 | Population Apoptotic (%) [12]: 16% | Population Fragmented Nuclei (%) [12]: 8% | Population Healthy Nuclei (%) [12]: 84% | Population Hoechst High Intensity Objects (%) [12]: 1% | Population Membrane Permeable-Phenotype (%) [12]: 3% | Population Mitochondria Different-Phenotype (%) [12]: 3% | Population Mitotic Cells (%) [12]: 84% | Population Normal (%) [12]: 98% | Population Pyknosed Nuclei (%) [12]: 6% | Population Tubulin-Different-Phenotype (%) [12]: 9% | Total Cell Count [12]: 367

Source: ChEMBL document CHEMBL4689842, “EUbOPEN Chemogenomics Library wave 1” (2021)
